Series [1] can be described thus: Drug uptake in human A549 cells assessed as increase in intracellular boron atoms at 30 uM measured after 24 hrs by ICP-MS analysis. The conditions noted are these: a549, 24 h. Type of series: ADME, cell-based. In outline: (§1)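 Cells seeded at 5 × 10^5/well and grown overnight at 37 °C, 5% CO2, normoxic. A549 in DMEM/10% FBS; HeLa S3 in MEM/10% FBS. Exposed to 30 μM compound for 24 h. Cells washed with PBS ×3 and digested in 60% HNO3 for 24 h at room temperature, then diluted, centrifuged and filtered. Total boron (10B+11B) measured by ICP-MS and normalized per cell from hemocytometer counts of a parallel well. Mean ± SD of triplicates.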

Series [2] can be described thus: Drug uptake in human A549 cells assessed as increase in intracellular boron concentration measured per cell at 30 uM measured after 24 hrs by ICP-MS analysis. It is filed as ADME, cell-based. The conditions noted are these: a549, 24 h. Put shortly: as §1
Series [3] concerns Calf thymus DNA. The experiment in a line: Binding affinity to calf thymus DNA assessed as stabilization by measuring change in melting temperature at ratio of 1 by UV/vis spectrophotometric. The conditions noted are these: Bos taurus. It is filed as nucleic-acid assay.
Series [4] deals with Calf thymus DNA. The experiment in a line: Binding affinity to calf thymus DNA assessed as stabilization by measuring change in melting temperature at ratio of 5 by UV/vis spectrophotometric. Type of series: nucleic-acid assay. As to conditions: Bos taurus; call rule not given here.
Series [5] can be described thus: Drug uptake in human HeLa S3 cells assessed as increase in intracellular boron concentration measured per cell at 30 uM measured after 24 hrs by ICP-MS analysis. It is filed as ADME, cell-based. As to conditions: hela s3, 24 h. Put shortly: as §1
For series [6], the system named is Calf thymus DNA. The experiment in a line: Binding affinity to calf thymus DNA assessed as stabilization by measuring change in melting temperature at ratio of 0.2 by UV/vis spectrophotometric. As to conditions: Bos taurus. It is filed as nucleic-acid assay.
The test system of series [7] is Calf thymus DNA. The series can be described thus: Binding affinity to calf thymus DNA assessed as stabilization by measuring change in melting temperature at ratio of 0.1 by UV/vis spectrophotometric. It is filed as nucleic-acid assay. The conditions noted are these: Bos taurus.

Consider `c1cc(B2OC3(CCCCC3)C3(CCCCC3)O2)ccc1CN1CCNCCNCC1`, for which, in series [1], the Drug uptake entry is listed as “Active”.

With `c1cc(CN2CCNCCNCC2)cc(B2OC3(CCCCC3)C3(CCCCC3)O2)c1`, the Drug uptake result in series [1] and in series [2] was “Active” in each case.

The term ΔTm denotes the shift of the melting midpoint relative to a reference. On to `c1cc(CN2CCNCCNCCNCC2)cc(B2OC3(CCCCC3)C3(CCCCC3)O2)c1`, for which the shift in melting temperature (ΔTm) in the series on Calf thymus DNA [3] is 1 °C; in the series with Calf thymus DNA [4], 6 °C. Further, in series [2], the Drug uptake result is recorded as “Active”.

With `c1cc(B2OC3(CCCCC3)C3(CCCCC3)O2)ccc1CN1CCNCCNCCNCCNCC1`, the Drug uptake in series [5] is on record as greater than 2.5 fmol; in series [2] it was “Active”. Further, the ΔTm in the series with Calf thymus DNA [3] is 3 °C; with Calf thymus DNA [4], 8 °C.

As for `NCCCCNCCCN`, the results for the ΔTm in the series with Calf thymus DNA [6] and with Calf thymus DNA [7] were 12 °C and 7 °C, respectively.

These data come from ChEMBL document CHEMBL5214904, “Design, Synthesis, and Biological Evaluation of Boron-Containing Macrocyclic Polyamines and Their Zinc(II) Complexes for Boron Neutron Capture Therapy” (J Med Chem, 2021).
